pEC50: −log10 of the molar value. Activity calls are given as the source filed them. No cut-off for these calls is given here.
Experiments:
[1] = Selectivity index, ratio of CC50 for HFF to EC50 for Human cytomegalovirus Towne infected in human foreskin fibroblasts
Procedure, shortened: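 SI calculated as CC50/EC50. CC50 from MTT assay in uninfected HFFs. EC50 from pp28-luciferase HCMV Towne inhibition in infected HFFs.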

[2] = Cytotoxicity against HFF assessed as inhibition of cell viability after 3 days by trypan blue exclusion assay; format: cell-based; conditions: human, HFF cells
[3] = Cytotoxicity against HFF assessed as inhibition of cell viability after 3 days by MTT assay; format: cell-based; conditions: human, HFF cells
Procedure, shortened: (§1)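 Uninfected HFFs exposed to a concentration range at 37 °C for 3 days. MTT (5 mg/mL stock in PBS) added for 3 h at 37 °C. Formazan dissolved in DMSO and absorbance read. Triplicates in three independent experiments, mean ± SD. CC50 from dose-response curves.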

[4] = test system: Human betaherpesvirus 5; assay: Antiviral activity against Human cytomegalovirus Towne infected in HFF assessed as inhibition of viral replication by measuring pp28 expression at 72 hrs post-infection by luciferase assay; format: functional, organism-based; conditions: Human betaherpesvirus 5, Towne
Procedure, shortened: (§2)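 HFFs infected with pp28-luciferase reporter HCMV at MOI 1 pfu/cell and treated across a concentration range. Luciferase activity read in cell lysates at 72 hpi. Triplicates in three independent experiments, mean ± SD. EC50 taken from dose-response curves.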

[5] = test system: HFF; assay: Cell cycle arrest in HFF infected with HCMV assessed as accumulation at G0/1 phase after 24 hrs by propidium iodide staining based flow cytometry; format: ADME; conditions: human
Procedure, shortened: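 HFFs serum-starved for 48 h, released, infected with Towne HCMV and treated with compound for 24 h. Cells trypsinized, permeabilized at −20 °C for 12 h, stained with propidium iodide and analysed by flow cytometry. Controls: serum-containing medium and GCV.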

[6] = test system: HFF; assay: Effect on lovastatin-induced cell cycle arrest in HFF infected with HCMV assessed as accumulation at G0/1 phase treated for 24 hrs after incubation with early G1 inhibitor lovastatin for 48 hrs by propidium iodide staining based flow cytometry; format: ADME; conditions: human
Procedure, shortened: (§3)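 HFFs pretreated 48 h with mimosine or lovastatin, washed and released, then HCMV-infected and treated 24 h (1 day) with compound. Trypsinized, permeabilized at −20 °C for 12 h, stained with propidium iodide and analysed by flow cytometry.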

[7] = test system: HFF; assay: Effect on mimosine-induced cell cycle arrest in HFF infected with HCMV assessed as accumulation at G0/1 phase treated for 1 day after incubation with mid-G1 inhibitor mimosine for 48 hrs by propidium iodide staining based flow cytometry; format: ADME; conditions: human, 24 h; procedure, shortened: as §3
[8] = test system: Human betaherpesvirus 5; assay: Antiviral activity against Human cytomegalovirus TB40 infected in HFF assessed as inhibition of viral replication at 50 nM after 3 days by GFP-based fluorescence analysis; format: functional, organism-based
Procedure, shortened: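 Human foreskin fibroblasts (HFFs) infected with HCMV-TB40 (GFP-expressing) at MOI 1 pfu/cell, then treated with compound for 3 days. Read-out: GFP fluorescence, with a bright-field image for comparison.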

[9] = Cytotoxicity against HFF assessed as inhibition of cell proliferation at 0.1 uM after 3 days by MTT assay; format: cell-based; conditions: human, HFF cells; procedure, shortened: as §1
[10] = test system: Human betaherpesvirus 5; assay: Antiviral activity against Human cytomegalovirus Towne infected in HFF assessed as plaque reduction at 50 nM measured 8 days post-infection; format: functional, organism-based
Procedure, shortened: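 Plaque reduction assay with HCMV Towne in HFFs, read at 8 days postinfection. Triplicate determinations in three independent experiments, mean ± SD.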

[11] = test system: Human betaherpesvirus 5; assay: Antiviral activity against Human cytomegalovirus Towne infected in HFF assessed as inhibition of viral replication by measuring pp28 expression at 50 nM at 72 hrs post-infection by luciferase assay; format: functional, organism-based; procedure, shortened: as §2
[12] = test system: Human betaherpesvirus 5; assay: Antiviral activity against Human cytomegalovirus Towne infected in HFF assessed as decrease in virus DNA yield at 50 nM measured 96 hrs post-infection by real-time PCR analysis; format: functional, organism-based
Procedure, shortened: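 HFFs infected with HCMV Towne at MOI 1 pfu/cell and treated for 4 days. Supernatants collected and viral DNA yield quantified by real-time PCR. Triplicate determinations in three independent experiments, reported as mean ± SD.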

## C[C@H]1O[C@H](O[C@H]2CC[C@@]3(C)[C@H](CC[C@@H]4[C@@H]3CC[C@]3(C)[C@@H](C5=CC(=O)OC5)CC[C@]43O)C2)CC[C@@H]1O[C@@H]1CC[C@H](O)[C@@H](C)O1
[1]
  Ratio CC50/EC50: 15
[2]
  CC50 at 72 h: 1 µM
[3]
  CC50 at 72 h: 12.1 µM
[4]
  pEC50: 6.10

## C[C@H]1O[C@H](O[C@H]2CC[C@@]3(C)[C@H](CC[C@@H]4[C@@H]3CC[C@]3(C)[C@@H](C5=CC(=O)OC5)CC[C@]43O)C2)CC[C@@H]1O[C@@H]1CC[C@H](O[C@@H]2CC[C@H](O)[C@@H](C)O2)[C@@H](C)O1
[1]
  Ratio CC50/EC50: 7
[2]
  CC50 at 72 h: 19 µM
[3]
  CC50 at 72 h: 15 µM
[4]
  pEC50: 5.68

## C[C@@H]1O[C@@H](O[C@@H]2CC[C@H](O[C@H]3CC[C@@]4(C)[C@H](CC[C@@H]5[C@@H]4CC[C@]4(C)[C@@H](C6=CC(=O)OC6)CC[C@]54O)C3)O[C@H]2C)CC[C@H]1O
[1]
  Ratio CC50/EC50: 76
[2]
  CC50 at 72 h: 7 µM
[3]
  CC50 at 72 h: 1.1 µM
[4]
  pEC50: 7.83

## C[C@@H]1O[C@@H](O[C@@H]2CC[C@H](O[C@@H]3CC[C@H](O[C@H]4CC[C@@]5(C)[C@H](CC[C@@H]6[C@@H]5CC[C@]5(C)[C@@H](C7=CC(=O)OC7)CC[C@]65O)C4)O[C@H]3C)O[C@H]2C)CC[C@H]1O
[1]
  Ratio CC50/EC50: 21
[2]
  CC50 at 72 h: 9 µM
[3]
  CC50 at 72 h: 2.4 µM
[4]
  pEC50: 6.95

## C[C@@H]1O[C@@H](O[C@H]2C[C@@H](O)[C@]3(CO)[C@H]4[C@H](O)C[C@]5(C)[C@@H](C6=CC(=O)OC6)CC[C@]5(O)[C@@H]4CC[C@]3(O)C2)[C@H](O)[C@H](O)[C@H]1O [OUABAIN]
[5]
  Activity: Active
[6]
  Activity: Not Active
[7]
  Activity: Not Active

## C[C@H]1O[C@H](O[C@H]2[C@H](O)[C@H](O)[C@@H](O[C@H]3CC[C@@]4(C)[C@H](CC[C@@H]5[C@@H]4CC[C@]4(C)[C@@H](C6=CC(=O)OC6)CC[C@]54O)C3)O[C@@H]2C)[C@@H](O)[C@@H](O)[C@@H]1O
[1]
  Ratio CC50/EC50: 32
[2]
  CC50 at 72 h: 10 µM
[3]
  CC50 at 72 h: 6.7 µM
[4]
  pEC50: 6.68

## C[C@@H]1O[C@@H](O[C@@H]2[C@@H](O)[C@@H](O)[C@H](O[C@H]3CC[C@@]4(C)[C@H](CC[C@@H]5[C@@H]4CC[C@]4(C)[C@@H](C6=CC(=O)OC6)CC[C@]54O)C3)O[C@H]2C)[C@H](O)[C@H](O)[C@H]1O
[1]
  Ratio CC50/EC50: 41
[2]
  CC50 at 72 h: 6 µM
[3]
  CC50 at 72 h: 1.5 µM
[4]
  pEC50: 7.44

## C[C@H]1O[C@H](O[C@H]2[C@H](O)[C@H](O)[C@@H](O[C@H]3[C@H](O)[C@H](O)[C@@H](O[C@H]4CC[C@@]5(C)[C@H](CC[C@@H]6[C@@H]5CC[C@]5(C)[C@@H](C7=CC(=O)OC7)CC[C@]65O)C4)O[C@@H]3C)O[C@@H]2C)[C@@H](O)[C@@H](O)[C@@H]1O
[1]
  Ratio CC50/EC50: 31
[2]
  CC50 at 72 h: 16 µM
[3]
  CC50 at 72 h: 10 µM
[4]
  pEC50: 6.49

## C[C@H]1O[C@@H](O[C@H]2[C@@H](O)C[C@H](O[C@H]3[C@@H](O)C[C@H](O[C@H]4CC[C@@]5(C)[C@H](CC[C@@H]6[C@@H]5CC[C@]5(C)[C@@H](C7=CC(=O)OC7)CC[C@]65O)C4)O[C@@H]3C)O[C@@H]2C)C[C@H](O)[C@@H]1O [DIGITOXIN]
[1]
  Ratio CC50/EC50: 120
[2]
  CC50 at 72 h: 6 µM
[8]
  inhibition: Active
[9]
  inhibition at 72 h, 0.1 µM: 50%
[3]
  CC50 at 72 h: 2.8 µM
[4]
  pEC50: 7.63
[5]
  Activity: Active
[6]
  Activity: Not Active
[7]
  Activity: Not Active
[10]
  inhibition: Active
[11]
  inhibition: Active
[12]
  inhibition: Active

## C[C@H]1O[C@H](O[C@H]2CC[C@@]3(C)[C@H](CC[C@@H]4[C@@H]3CC[C@]3(C)[C@@H](C5=CC(=O)OC5)CC[C@]43O)C2)CC[C@@H]1O
[1]
  Ratio CC50/EC50: 29
[2]
  CC50 at 72 h: 4 µM
[3]
  CC50 at 72 h: 1.1 µM
[4]
  pEC50: 7.43

## C[C@H]1O[C@H](O[C@H]2CC[C@@]3(C)[C@H](CC[C@@H]4[C@@H]3CC[C@]3(C)[C@@H](C5=CC(=O)OC5)CC[C@]43O)C2)[C@@H](O)[C@@H](O)[C@@H]1O
[1]
  Ratio CC50/EC50: 86
[2]
  CC50 at 72 h: 3.7 µM
[3]
  CC50 at 72 h: 2.3 µM
[4]
  pEC50: 7.58

## C[C@@H]1O[C@@H](O[C@H]2CC[C@@]3(C)[C@H](CC[C@@H]4[C@@H]3CC[C@]3(C)[C@@H](C5=CC(=O)OC5)CC[C@]43O)C2)[C@H](O)[C@H](O)[C@H]1O
[1]
  Ratio CC50/EC50: 139
[2]
  CC50 at 72 h: 2 µM
[3]
  CC50 at 72 h: 0.7 µM
[4]
  pEC50: 8.32

## C[C@]12CC[C@H](O[C@@H]3O[C@@H](CO)[C@H](O)[C@@H](O)[C@H]3O)C[C@H]1CC[C@@H]1[C@@H]2CC[C@]2(C)[C@@H](C3=CC(=O)OC3)CC[C@]12O
[1]
  Ratio CC50/EC50: 127
[2]
  CC50 at 72 h: 1.9 µM
[3]
  CC50 at 72 h: 0.9 µM
[4]
  pEC50: 8.14

## C[C@@H]1O[C@@H](O[C@@H]2[C@@H](O)[C@@H](O)[C@H](O[C@@H]3[C@@H](O)[C@@H](O)[C@H](O[C@H]4CC[C@@]5(C)[C@H](CC[C@@H]6[C@@H]5CC[C@]5(C)[C@@H](C7=CC(=O)OC7)CC[C@]65O)C4)O[C@H]3C)O[C@H]2C)[C@H](O)[C@H](O)[C@H]1O
[1]
  Ratio CC50/EC50: 30
[2]
  CC50 at 72 h: 11 µM
[3]
  CC50 at 72 h: 7 µM
[4]
  pEC50: 6.63

## C[C@@H]1O[C@@H](O[C@H]2CC[C@@]3(C)[C@H](CC[C@@H]4[C@@H]3CC[C@]3(C)[C@@H](C5=CC(=O)OC5)CC[C@]43O)C2)CC[C@H]1O [RAMNODIGIN]
[1]
  Ratio CC50/EC50: 174
[2]
  CC50 at 72 h: 4 µM
[9]
  inhibition at 72 h, 0.1 µM: 50%
[3]
  CC50 at 72 h: 0.7 µM
[4]
  pEC50: 8.42
